TAAR1 antagonist: antagonists of human TAAR1; 360,000 tested, 1.5% active; CHO RD-HGA16 TAAR1, Fluo-8 calcium fluorescence, antagonist; Q96RJ0; AID 624466; inhibition, % at 3 µM;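 active means inhibition above a per-plate cutoff, the mean inhibition of test compounds on that plate plus 3 SD, cut at about 49% in these data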
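Test system – hTAAR1-expressing CHO RD-HGA16 cells, Gα16-coupled · Reagent – β-PEA at EC80 concentration, post-compound challenge · Compound dosing – 3 µM, single point · Timing – 140 s kinetic read after compound, 140 s after agonist · Detection – Fluo-8 intracellular calcium dye fluorescence, real-time kinetic reads · Control set – DMSO and EC80 PEA controls · Repeats – n of 1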
CHO parental Ca: counter-screen: ATP calcium response change in parental CHO cells; parental CHO-K1, ATP-induced calcium, Fluo-8 fluorescence; inhibition, % at 5.6 µM; 330,000 tested, 0.63% active;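 active means inhibition above that plate's mean sample inhibition plus 3 SD, cut at about 26% in these data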
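Assay system – parental CHO cells · Reagent – ATP stimulus · Detection – intracellular calcium via Fluo-8 no-wash fluorescent dye · Evaluation – percent inhibition of ATP-evoked calcium rise, normalized to controls · Controls – ATP wells versus no-ATP DMSO wells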
OX1R antag-1: human HCRTR1 antagonism | O43613 | CHO/OX1R cells, Fluo-8 calcium fluorescence, orexin A | inhibition, % at 5 µM | 330,000 tested, 0.43% active | AID 434989;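 active means inhibition above its plate's threshold, mean inhibition of all tested compounds on the plate plus 3 SD, cut at about 37% in these data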
Target sequence (O43613 whole entry, looked up): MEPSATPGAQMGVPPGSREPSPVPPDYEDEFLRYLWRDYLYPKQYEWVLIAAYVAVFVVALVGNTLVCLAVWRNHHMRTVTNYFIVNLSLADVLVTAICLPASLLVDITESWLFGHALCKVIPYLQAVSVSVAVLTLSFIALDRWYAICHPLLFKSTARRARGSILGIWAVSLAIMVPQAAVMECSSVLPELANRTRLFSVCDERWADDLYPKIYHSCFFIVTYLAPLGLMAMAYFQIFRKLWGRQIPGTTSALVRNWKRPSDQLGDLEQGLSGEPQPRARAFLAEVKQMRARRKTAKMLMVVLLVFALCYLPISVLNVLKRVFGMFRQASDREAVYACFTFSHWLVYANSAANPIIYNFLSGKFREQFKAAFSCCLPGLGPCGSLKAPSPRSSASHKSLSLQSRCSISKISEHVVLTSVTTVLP
GPR7 antag: human neuropeptides B/W receptor 1 antagonism; GPR7-expressing cells, fluorescence antagonist assay; inhibition, % at 4.4 µM; AID 1861; 290,000 tested, 1.1% active; in the data active means inhibition above about 16%, passing the limit was not always enough;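 further: cells stimulated with the agonist NPW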
TAAR1 agonist: agonists of human TAAR1. Q96RJ0. CHO RD-HGA16 TAAR1, Fluo-8 calcium fluorescence; vehicle wells 0%, saturating PEA agonist 100%. activation, % at 3 µM. 360,000 tested, 0.99% active;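 active means activation above the mean activation of all test compounds in the run plus 3 SD, cut at about 38% in these data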
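System: CHO RD-HGA16 cells carrying human TAAR1 plus Gα16; Incubation: 17-24 h seeding, 75 min 37 °C dye, 30 min RT; Measured by: Fluo-8 fluorescence, 5 s baseline then 140 s kinetic read; Control set: DMSO and PEA EC100; Replication: single well for each compound.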
OX1R antag-2: OX1R (human) antagonism; AID 485270; inhibition, % at 6.6 µM; 330,000 tested, 1.8% active; OX1R-expressing cells, FRET antagonist read-out; O43613; in the data active means inhibition mostly above about 38%, no sharp cut-off; inactive means mostly below about 40%
OX1R Ca confirm: confirmation of human orexin 1 receptor antagonists; 1,100 tested, 38% active; CHO/OX1R cells, orexin A calcium Fluo-8 fluorescence; shares compounds with OX1R antag-1; inhibition, % at 5 µM; in the data active means inhibition above about 29%
CHO Ca triplic: signal in parental CHO cells, OX1R antagonist counter-screen; inhibition, % at 5.6 µM; shares compounds with OX1R antag-1; 1,100 tested, 9.3% active; parental CHO-K1, ATP-induced calcium, Fluo-8 fluorescence;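 active means inhibition above a per-plate limit, the mean inhibition of that plate's test compounds plus 3 SD, cut at about 25% in these data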
OX1R HTRF confirm: OX1R (human) antagonism, HTRF confirmed; 1,800 tested, 49% active; OX1R-expressing cells, HTRF antagonist assay; shares compounds with OX1R antag-2; inhibition, % at 6.6 µM; AID 492964; in the data active means inhibition above about 55%;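 further: CHO cells expressing OX1R stimulated with orexin A at about EC80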
CHO-K1 HTRF: signal in parental CHO-K1 cells, OX1R antagonist counter-screen; shares compounds with OX1R antag-2; AID 493232; 1,800 tested, 48% active; inhibition, % at 6.6 µM; HTRF counterscreen; in the data active means inhibition above about 17%
TAAR1 nonsel count: nonselective antagonism, TAAR1 counter-screen. shares compounds with TAAR1 antagonist. counterscreen cell line, calcium fluorescence, antagonist mode. inhibition, % at 3 µM. 2,400 tested, 77% active. AID 651780; in the data active means inhibition above about 22%;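 further: CHO-Ga16 host cells stimulated with ATP at an EC80 level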
TAAR1 ant conf: confirmation of human TAAR1 antagonists. shares compounds with TAAR1 antagonist. TAAR1-expressing cells, fluorescence antagonist read-out. inhibition, % at 3 µM. 2,400 tested, 40% active; in the data active means inhibition above about 49%;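 further: CHO-Ga16 host cells challenged with agonist PEA near its EC80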
Ga16 ag counter-1: counter-screen for TAAR1 antagonists: nonselective Ga16 agonists. shares compounds with TAAR1 antagonist. Ga16-expressing cells, calcium fluorescence, agonist counterscreen. activation, % at 3 µM. 2,400 tested, 18% active. AID 651953; in the data active means activation above about 12%
TAAR1 ag count: counter-screen for human TAAR1 antagonists: TAAR1 agonists | activation, % at 3 µM | shares compounds with TAAR1 antagonist | 2,400 tested, 2% active | hTAAR1 cell line, fluorescence activation, agonist mode; in the data active means activation above about 37%;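 further: CHO cells stably expressing TAAR1 with calcium dye readout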
TAAR1 ag conf: confirmation of human TAAR1 agonists. shares compounds with TAAR1 agonist. CHO RD-HGA16 TAAR1, Fluo-8 calcium fluorescence; scaled: DMSO 0%, maximal phenethylamine 100%. activation, % at 3 µM. 2,400 tested, 82% active. AID 651783;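 active means activation above a cutoff set at the run's mean compound activation plus 3 SD, cut at about 39% in these data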
Ga16 ag counter-2: counter-screen for TAAR1 agonists: nonselective agonists in parental cells; shares compounds with TAAR1 agonist; CHO-Ga16 parental, Fluo-8 calcium fluorescence; normalized to maximal ATP response, DMSO zero; activation, % at 3 µM; 2,400 tested, 50% active; AID 651787;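 active means activation above the run cutoff, the mean activation over all tested wells plus 3 SD, cut at about 12% in these data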
TAAR1 desensitize: human TAAR1 agonist that also desensitizes the receptor; AID 651951; CHO RD-HGA16 hTAAR1, Fluo-8 calcium, beta-PEA response inhibition; 2,400 tested, 46% active; shares compounds with TAAR1 agonist; inhibition, % at 3 µM;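 active means inhibition above the run cutoff, the mean inhibition of all test compounds plus 3 SD, cut at about 49% in these data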;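 further: beta-PEA stimulus applied at its EC80; loss of beta-PEA calcium signal after compound pretreatment read as receptor desensitization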
Ga16 antag count: nonselective Ga16 antagonism, counter-screen | shares compounds with TAAR1 agonist | CHO-Ga16 ATP-induced calcium, Fluo-8 fluorescence | inhibition, % at 3 µM | 2,400 tested, 39% active | AID 651952;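 active means inhibition above the plate's mean compound inhibition plus 3 SD, computed per plate, cut at about 22% in these data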
Numbers stand for hits; i = inactive; nt = no result shown. An excerpt weighted towards active compounds, which were near 4.5% of everything screened.

SMILES | TAAR1 antagonist | CHO parental Ca | OX1R antag-1 | GPR7 antag | TAAR1 agonist | OX1R antag-2 | OX1R Ca confirm | CHO Ca triplic | TAAR1 nonsel count | TAAR1 ant conf | Ga16 ag counter-1 | TAAR1 ag count | others
Cc1cc(C(=O)Nc2ccccc2N2CCCCC2)no1 | i | i | i | i | i | i | nt | nt | nt | nt | nt | nt
O=C(COc1ccc(F)cc1)NNC(=O)c1cc2ccccc2oc1=O | nt | i | i | i | nt | i | nt | nt | nt | nt | nt | nt | Ga16 ag counter-2=i;Ga16 antag count=i
COCCN(C(=O)COC(=O)C1CC1C)c1c(N)n(Cc2ccccc2)c(=O)[nH]c1=O (stereo not drawn) | i | i | i | nt | i | i | nt | nt | nt | nt | nt | nt
COc1ccc(C(=O)NC(=S)NNC(=O)c2cccc(C)c2)cc1 | 104 | i | i | nt | 170 | i | 31 | i | nt | nt | nt | nt | TAAR1 ag conf=148;Ga16 ag counter-2=122;TAAR1 desensitize=106;Ga16 antag count=74
CC(=O)c1cccc(NC(=O)c2ccc(N(Cc3ccccc3C)S(C)(=O)=O)cc2)c1 | 57 | i | i | i | i | i | i | i | 37 | 50 | 12 | i
Cc1nc(-c2coc3cc(O)c(C)cc3c2=O)cs1 | i | i | i | i | i | 85.7 | i | i | nt | nt | nt | nt | OX1R HTRF confirm=88.6;CHO-K1 HTRF=i
CSc1cccc(NC(=O)C2CCCN(S(=O)(=O)c3ccc(F)cc3)C2)c1 (stereo not drawn) | 56 | i | 53 | 19 | i | 84 | 55 | i | 23 | i | i | i | OX1R HTRF confirm=79;CHO-K1 HTRF=i
C[C@@H]1COC(=O)[C@H](CC(=O)OC(C)(C)C)C/C=C\C[C@@H](CC(=O)NCCO)C(=O)N1 | i | i | i | nt | i | i | nt | nt | nt | nt | nt | nt
Cc1coc(NC(=O)CSc2nc(-c3ccc(Cl)cc3)cc(C(F)(F)F)c2C#N)n1 | nt | i | i | i | nt | i | nt | nt | i | nt | i | nt
COc1cccc(-c2nc(-c3ccc(NC(=O)c4ccncc4)cc3)no2)c1 | i | i | i | i | i | i | nt | nt | nt | nt | nt | nt
O=C(c1ccncc1)c1ccc(N2CCN(C3CC(=O)N(Cc4ccccc4)C3=O)CC2)cc1 (stereo not drawn) | 51 | i | i | i | i | 71 | i | i | 26 | i | i | i | OX1R HTRF confirm=i;CHO-K1 HTRF=i

From PubChem BioAssay
